From paper PMC8923172 (Antimicrobial Agents and Chemotherapy, 2022)
Marks after values point to notes of the source that are not given here. Residues, ends and D or L forms follow the SMILES beside them.

Legend:
[1] = Single- and multiple-dose i.v. pharmacokinetics in cynomolgus monkeys; format: in vivo, cynomolgus monkeys (Macaca fascicularis); details: for Cmax: 1-h i.v. infusion; for Cmax / AUC0-∞ / AUCτ / CL / λz / Vss / MRT: mean (SD); for MRT: MRTinf
[2] = Serum biochemistry of cynomolgus monkeys at the end of treatment; format: in vivo; details: female, median (IQR)
Method in brief: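 GLP 10-day study in male and female cynomolgus monkeys (n = 3-5/sex/group) dosed once daily with 0 (placebo), 5, 10 or 15 mg/kg test compound by i.v. infusion over 60 ± 5 min. Hematology, serum chemistry and coagulation were taken at end of treatment and reported as median (IQR). Dose groups were compared by Kruskal-Wallis with Dunn's multiple comparison test.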

[3] = both, cynomolgus monkey, plasma, iv, 15 mg/kg/day

CC[C@H](C)[C@@H]1NC(=O)[C@@H]2CSSC[C@H](NC(=O)[C@H](CCCNC(=N)N)NC(=O)[C@@H]3CSSC[C@H](NC1=O)C(=O)N[C@@H]([C@@H](C)O)C(=O)N[C@@H](CCCNC(=N)N)C(=O)NCC(=O)N[C@@H](Cc1ccccc1)C(=O)N3)C(=O)N[C@@H](CC(C)C)C(=O)N[C@H]1CSSC[C@H](NC(=O)[C@H](C(C)C)NC(=O)CNC(=O)[C@H](CCCNC(=N)N)NC(=O)[C@H](CCCNC(=N)N)NC1=O)C(=O)N[C@@H](CCCNC(=N)N)C(=O)N2 [RTD-1, Rhesus theta (θ) defensin-1] (HELM PEPTIDE1{G.F.C.R.C.L.C.R.R.G.V.C.R.C.I.C.T.R}$PEPTIDE1,PEPTIDE1,3:R3-16:R3|PEPTIDE1,PEPTIDE1,5:R3-14:R3|PEPTIDE1,PEPTIDE1,7:R3-12:R3|PEPTIDE1,PEPTIDE1,1:R1-18:R2$$$V2.0)
Cmax ([1]; 0.3 mg/kg Day 1, n=2): 582 (109) ng/mL
AUC0-∞ ([1]; 0.3 mg/kg Day 1, n=2): 617 (137) ng · h/mL
AUCτ ([1]; 0.3 mg/kg Day 1, n=2): 591 (145) ng · h/mL
CL ([1]; 0.3 mg/kg Day 1, n=2): 498 (111) mL/h/kg
λz ([1]; 0.3 mg/kg Day 1, n=2): 0.523 (0.119) h^−1
Cmax ([1]; 1 mg/kg Day 1, n=2): 2,560 (820) ng/mL
AUC0-∞ ([1]; 1 mg/kg Day 1, n=2): 3,875 (973) ng · h/mL
AUCτ ([1]; 1 mg/kg Day 1, n=2): 3,818 (961) ng · h/mL
CL ([1]; 1 mg/kg Day 1, n=2): 266 (66.9) mL/h/kg
λz ([1]; 1 mg/kg Day 1, n=2): 0.251 (0.035) h^−1
AUCτ ([1]; 3 mg/kg Day 1, n=2): 10,334 (2,239) ng · h/mL
λz ([1]; 3 mg/kg Day 1, n=2): 0.078 (0.017) h^−1
Cmax ([1]; 5 mg/kg Day 1, n=6): 10,700 (2,455) ng/mL
AUCτ ([1]; 5 mg/kg Day 1, n=6): 27,160 (4,286) ng · h/mL
λz ([1]; 5 mg/kg Day 1, n=6): 0.323 (0.016) h^−1
AUCτ ([1]; 5 mg/kg Day 10, n=6): 38,936 (9,829) ng · h/mL
CL ([1]; 5 mg/kg Day 10, n=6): 136 (36.5)# mL/h/kg
λz ([1]; 5 mg/kg Day 10, n=6): 0.157 (0.009)# h^−1
accumulation: mean AUCτ day 10 vs mean AUC0-∞ day 1 ([1]; 5 mg/kg/day): approximately 1.4 fold
Cmax ([1]; 10 mg/kg Day 1, n=8): 26,675 (8,240) ng/mL
AUCτ ([1]; 10 mg/kg Day 1, n=8): 76,083 (23,562) ng · h/mL
CL ([1]; 10 mg/kg Day 1, n=8): 143 (48.2)* mL/h/kg
λz ([1]; 10 mg/kg Day 1, n=8): 0.192 (0.034)* h^−1
AUCτ ([1]; 10 mg/kg Day 10, n=6): 117,529 (26,077) ng · h/mL
CL ([1]; 10 mg/kg Day 10, n=6): 88.5 (18.5)* mL/h/kg
Vss ([1]; 10 mg/kg Day 10, n=6): 624 (88.2) mL/kg
λz ([1]; 10 mg/kg Day 10, n=6): 0.120 (0.018)* h^−1
accumulation: mean AUCτ day 10 vs mean AUC0-∞ day 1 ([1]; 10 mg/kg/day): ~1.5 fold
Cmax ([1]; 15 mg/kg Day 1, n=12): 46,458 (15,247)† ng/mL
AUCτ ([1]; 15 mg/kg Day 1, n=12): 138,135 (34,942) ng · h/mL
CL ([1]; 15 mg/kg Day 1, n=12): 114 (25.7) mL/h/kg
Vss ([1]; 15 mg/kg Day 1, n=12): 629 (176)† mL/kg
λz ([1]; 15 mg/kg Day 1, n=12): 0.149 (0.019)† h^−1
AUCτ ([1]; 15 mg/kg Day 4, n=2): 139,595 (2,366) ng · h/mL
λz ([1]; 15 mg/kg Day 4, n=2): 0.072 (0.020) h^−1
AUCτ ([1]; 15 mg/kg Day 7, n=2): 154,149 (12,406) ng · h/mL
λz ([1]; 15 mg/kg Day 7, n=2): 0.071 (0.017) h^−1
Cmax ([1]; 15 mg/kg Day 10, n=9): 32,233 (13,933)† ng/mL
AUCτ ([1]; 15 mg/kg Day 10, n=9): 173,315 (67,934) ng · h/mL
Vss ([1]; 15 mg/kg Day 10, n=9): 1,139 (411)† mL/kg
λz ([1]; 15 mg/kg Day 10, n=9): 0.078 (0.020)† h^−1
MRT ([1]; both, cynomolgus monkey, plasma, iv, 0.3 mg/kg, 0.3 mg/kg Day 1, n=2): 1.24 h
MRT ([1]; both, cynomolgus monkey, plasma, iv, 1 mg/kg, 1 mg/kg Day 1, n=2): 1.82 h
MRT ([1]; both, cynomolgus monkey, plasma, iv, 3 mg/kg, 3 mg/kg Day 1, n=2): 4.3 h
MRT ([1]; both, cynomolgus monkey, plasma, iv, 5 mg/kg, 5 mg/kg Day 1, n=6): 2.94 h
MRT ([1]; both, cynomolgus monkey, plasma, iv, 5 mg/kg, 5 mg/kg Day 10, n=6): 4.84 h
MRT ([1]; both, cynomolgus monkey, plasma, iv, 10 mg/kg, 10 mg/kg Day 1, n=8): 4.4 h
MRT ([1]; both, cynomolgus monkey, plasma, iv, 10 mg/kg, 10 mg/kg Day 10, n=6): 7.2 h
MRT ([1]; both, cynomolgus monkey, plasma, iv, 15 mg/kg, 15 mg/kg Day 1, n=12): 5.48 h
MRT ([1]; both, cynomolgus monkey, plasma, iv, 15 mg/kg, 15 mg/kg Day 4, n=2): 11.8 h
MRT ([1]; both, cynomolgus monkey, plasma, iv, 15 mg/kg, 15 mg/kg Day 7, n=2): 12.3 h
MRT ([1]; both, cynomolgus monkey, plasma, iv, 15 mg/kg, 15 mg/kg Day 10, n=9): 12 h
level at 288 h [1, 3]: 537 ng/mL
level at 576 h [1, 3]: 12.5 ng/mL
time plasma concentrations detectable post-end of infusion ([1]; single dose of 0.3 or 1 mg/kg): up to 12 h
A/G ([2]; 5 mg/kg/day): 1.7 (0.2)
ALP ([2]; 5 mg/kg/day): 576.0 (132.0) U/L
ALT ([2]; 5 mg/kg/day): 112.0 (50.0) U/L
AST ([2]; 5 mg/kg/day): 69.0 (22.0) U/L
Albumin ([2]; 5 mg/kg/day): 4.5 (0.5) g/dL
CK ([2]; 5 mg/kg/day): 301.0 (38.0) U/L
Calcium ([2]; 5 mg/kg/day): 10.0 (0.4) mg/dL
Chloride ([2]; 5 mg/kg/day): 107.0 (1.5) mmol/L
Cholesterol ([2]; 5 mg/kg/day): 104.0 (17.5) mg/dL
Creatinine ([2]; 5 mg/kg/day): 0.5 (0.1) mg/dL
GGT ([2]; 5 mg/kg/day): 92.0 (14.0) U/L
Globulin ([2]; 5 mg/kg/day): 2.7 (0.4) g/dL
Glucose ([2]; 5 mg/kg/day): 60.0 (7.5) mg/dL
Phos ([2]; 5 mg/kg/day): 5.7 (0.2) mg/dL
Potassium ([2]; 5 mg/kg/day): 4.9 (0.6) mmol/L
Sodium ([2]; 5 mg/kg/day): 146.0 (0.0) mmol/L
T-Bil ([2]; 5 mg/kg/day): 0.2 (0.0) mg/dL
TP ([2]; 5 mg/kg/day): 7.6 (0.7) g/dL
Triglycerides ([2]; 5 mg/kg/day): 49.0 (8.5) mg/dL
Urea N ([2]; 5 mg/kg/day): 15.0 (4.0) mg/dL
A/G ([2]; 10 mg/kg/day): 1.6 (0.2)
ALP ([2]; 10 mg/kg/day): 915.0 (64.0) U/L
ALT ([2]; 10 mg/kg/day): 126.0 (87.5) U/L
AST ([2]; 10 mg/kg/day): 104.0 (16.0) U/L
Albumin ([2]; 10 mg/kg/day): 4.3 (0.1) g/dL
CK ([2]; 10 mg/kg/day): 1,102.0 (1,584.0) U/L
Calcium ([2]; 10 mg/kg/day): 10.0 (0.1) mg/dL
Chloride ([2]; 10 mg/kg/day): 109.0 (2.0) mmol/L
Cholesterol ([2]; 10 mg/kg/day): 91.0 (10.5) mg/dL
Creatinine ([2]; 10 mg/kg/day): 0.6 (0.1) mg/dL
GGT ([2]; 10 mg/kg/day): 88.0 (7.0) U/L
Globulin ([2]; 10 mg/kg/day): 2.7 (0.4) g/dL
